Series [1] deals with Influenza A virus. The series can be described thus: Antiviral activity against Influenza A virus Port Chalmers/1/73 (H3N2) infected in MDCK cells at 1 mg/ml by agar diffusion method. In kind it is functional. The note with it: read-out: DIZ. The procedure, abridged: (§1)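 Agar diffusion: compounds were diluted to 1 mg/mL in Eagle's MEM from stocks of 10 mg/mL in water or 100 mg/mL in DMSO. 0.02 mL went into 6 mm wells cut in the agar overlay above infected monolayers (influenza in MDCK, Coxsackie B1 in HeLa). Read-out was the diameter (mm) of the plaque-free inhibition zone around each well.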
A general note: In agar diffusion tests the substance spreads into inoculated agar from a disc or well.

Series [2] relates to Influenza A virus. The series can be described thus: Antiviral activity against Influenza A virus Port Chalmers/1/73 (H3N2) infected in MDCK cells assessed as plaque reduction after 3 days by agar diffusion method. In kind it is functional. An outline of the steps: (§2)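 Plaque reduction: varying compound concentrations were put in the agar overlay above infected monolayers. Coxsackie B1/HeLa was incubated 42 h at 37 °C; influenza/MDCK 3 days at 33 °C. PDD50 is the lowest concentration giving ≥50% fewer plaques than untreated controls.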

In series [3] the test system is Coxsackievirus B1. The series can be described thus: Antiviral activity against Coxsackievirus B1 infected in human HeLa cells at 1 mg/ml by agar diffusion method. As to conditions: Enterovirus B; read-out: DIZ. In kind it is functional. The procedure, abridged: as §1
Series [4] concerns Coxsackievirus B1. The series can be described thus: Antiviral activity against Coxsackievirus B1 infected in human HeLa cells assessed as plaque reduction after 42 hrs by agar diffusion method. In kind it is functional. An outline of the steps: as §2
A short description of series [5]: Cytotoxicity against MDCK cells infected with Influenza A virus Port Chalmers/1/73 (H3N2) after 3 days by carbol fuchsin staining-based assay. The note with it: dog. In kind it is cell-based, Canis lupus familiaris. An outline of the steps:
(§3)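 MDCK monolayers infected with influenza had compound in the agar overlay and were incubated 3 days at 33 °C. Monolayers were stained with carbol fuchsin or neutral red. MCC is the lowest concentration causing morphological cell abnormalities.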

The nature of series [6]: Cytotoxicity against human HeLa cells infected with Coxsackievirus B1 after 42 hrs by carbol fuchsin staining-based assay. In kind it is cell-based. The procedure, abridged:
(§4)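 HeLa monolayers infected with Coxsackie B1 under an agar overlay holding varying compound concentrations, incubated 37 °C, 42 h. Monolayers stained with carbol fuchsin or neutral red. MCC is the lowest concentration causing morphological abnormalities.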

In series [7] the test system is Influenza A virus. The series can be described thus: Antiviral activity against Influenza A virus Port Chalmers/1/73 (H3N2) infected in MDCK cells assessed as plaque reduction up to 100 ug/ml after 3 days by agar diffusion method. In kind it is functional, organism-based. The procedure, abridged: as §2
The test system of series [8] is Coxsackievirus B1. The series can be described thus: Antiviral activity against Coxsackievirus B1 infected in human HeLa cells assessed as plaque reduction up to 100 ug/ml after 42 hrs by agar diffusion method. In kind it is functional, organism-based. An outline of the steps: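 Compound mixed at varying concentrations into the agar overlay above Coxsackie B1-infected HeLa monolayers. Incubated 37 °C for 42 h. PDD50 is the lowest concentration giving ≥50% fewer plaques than untreated controls.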

The next series deals with MDCK. The series can be described thus: Cytotoxicity against MDCK cells infected with Influenza A virus Port Chalmers/1/73 (H3N2) up to 100 ug/ml after 3 days by carbol fuchsin staining-based assay. In kind it is cell-based, Canis lupus familiaris. The note with it: dog, 72 h. An outline of the steps: as §3
Another series concerns HeLa. The series can be described thus: Cytotoxicity against human HeLa cells infected with Coxsackievirus B1 up to 100 ug/ml after 42 hrs by carbol fuchsin staining-based assay. In kind it is cell-based. An outline of the steps: as §4
The nature of series [9]: Solubility in water. In kind it is physicochemical. The note with it: buffer.
Series [10] can be described thus: Stability in aqueous solutions at neutral pH. In kind it is physicochemical. As to conditions: buffer.
The nature of series [11]: Stability in unbuffered aqueous solutions at pH >6 assessed as compound hydrolysis. In kind it is physicochemical. As to conditions: unbuffered aqueous solution.
Series [12] is described as follows: Stability in unbuffered aqueous solutions at pH >6 assessed as compound decarboxylation. In kind it is physicochemical.
Series [13] concerns Influenza A virus. The series can be described thus: Antiviral activity against Influenza A virus Port Chalmers/1/73 (H3N2) infected in ferret assessed as serum antibody response to virus infection at 16 mg/kg administered intranasally 7 times on day 0 and 9 times on day 1 to day 3 by serum antibody response test relative to untreated control. In kind it is functional, organism-based. More on the design: dose 16 mg/kg. The procedure, abridged: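 Dosing was as in the other ferret groups: infected ferrets, hourly intranasal 0.2 mL of 50 mg/mL in water, 7 doses on day 0 and 9 on days +1 to +3. Blood was taken by cardiac puncture under Penthrane/N2O/O2 before and 10 days after infection. Sera were KIO4-treated to remove nonspecific inhibitors, then tested by hemagglutination inhibition against the infecting virus.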

Activity calls are given as the source filed them. No cut-off for these calls is given here. Some results are limits rather than exact numbers.

As for `CNC1=NC(=O)C(C(C)c2c[nH]c3ccccc23)S1` (racemic), the values for the zone of inhibition at 1000 µg/mL in the series on Influenza A virus [1] and in the series on Coxsackievirus B1 [3] were 30 mm and 29 mm, respectively. Besides, the PDD50 is 0.5 µg/mL with Influenza A virus [2] and 5 µg/mL with Coxsackievirus B1 [4]. The compound further yielded an MCC at 72 h in series [5] of 3 µg/mL. The compound also returned an MCC at 42 h in series [6] of 30 µg/mL.
Regarding `CNC1=NC(=O)C(C(C)c2cn(C(=O)OCC(C)(C)N(C)C)c3ccccc23)S1` (racemic) [listing 1 of 2 here], the results for the zone of inhibition at 1000 µg/mL in the series on Influenza A virus [1] and in the series on Coxsackievirus B1 [3] were 30 mm and 35 mm, respectively. The PDD50 with Influenza A virus [2] worked out at 0.3 µg/mL; in the series with Coxsackievirus B1 [4] it was 20 µg/mL. The MCC at 72 h in series [5] was 3 µg/mL. Besides, the MCC at 42 h in [6] stood at 100 µg/mL.
`CNC1=NC(=O)C(C(C)c2cn(C(=O)OCc3ccccc3)c3ccccc23)S1` (racemic): the result in the series with Influenza A virus [7] and in the series with Coxsackievirus B1 [8] was inactive. Besides, the Activity entry in the series with MDCK and in the series with HeLa was “Non-toxic” each time.
As for `OC(c1ccccc1)c1nc2ccccc2[nH]1` (stereo not given), in the series with Coxsackievirus B1 [3], the zone of inhibition at 1000 µg/mL came to 25 mm. For the same compound, the PDD50 in the series with Coxsackievirus B1 [4] is 20 µg/mL. The MCC at 42 h in [6] was above 100 µg/mL.
Take `CNC1=NC(=O)C(C(C)c2cn(C(=O)c3ccccc3C(=O)O)c3ccccc23)S1` (racemic) [listing 1 of 2 here]: the Activity entry with MDCK and in the series with HeLa was “Non-toxic” each time.
Turning to `CNC1=NC(=O)C(C(C)c2cn(C(=O)CCC(=O)O)c3ccccc23)S1` (racemic), the zone of inhibition at 1000 µg/mL in the series on Influenza A virus [1] and in the series on Coxsackievirus B1 [3] was 0 mm in each case. Moreover, the PDD50 is above 100 µg/mL with Influenza A virus [2] and 100 µg/mL with Coxsackievirus B1 [4]. This compound came in with an MCC at 72 h in series [5] above 100 µg/mL. This compound also registered an MCC at 42 h in series [6] above 100 µg/mL.
Take `CNC1=NC(=O)C(C(C)c2cn(C(=O)c3ccccc3C(=O)O)c3ccccc23)S1` (racemic) [listing 2 of 2 here]: the outcome with Influenza A virus [7] and in the series on Coxsackievirus B1 [8] was inactive.
For `CNC1=NC(=O)C(C(C)c2cn(C(=O)CCCC(=O)O)c3ccccc23)S1` (racemic), the zone of inhibition at 1000 µg/mL in the series with Influenza A virus [1] came to 24 mm; with Coxsackievirus B1 [3], 20 mm. In addition, the results for the PDD50 in the series on Influenza A virus [2] and with Coxsackievirus B1 [4] were 5 µg/mL and 10 µg/mL, respectively. Further, in series [5], the MCC at 72 h turned out to be 100 µg/mL. Further, in [6], the MCC at 42 h was above 100 µg/mL.
As for `CNC1=NC(=O)C(C(C)c2cn(C(=O)CCC(=O)[O-])c3ccccc23)S1.[Na+]` (racemic), the solubility entry in series [9] is reported as “soluble”. In [10], the Stability result is listed as “Stable”.
Take `CNC1=NC(=O)C(C(C)c2cn(C(=O)OCC(C)(C)N3CCOCC3)c3ccccc23)S1.Cl` (racemic): the solubility result in [9] is “soluble”. For the same compound, the Stability entry in [11] and in [12] was “Unstable” throughout.
As to `CNC1=NC(=O)C(C(C)c2cn(C(=O)OCC(C)(C)N(C)C)c3ccccc23)S1` (racemic) [listing 2 of 2 here], the outcome in the series with Influenza A virus [13] was Active.
With `CNC1=NC(=O)C(C(C)c2cn(C(=O)CCCC(=O)[O-])c3ccccc23)S1.[Na+]` (racemic), in series [9], the solubility entry is reported as “soluble”. The Stability entry in series [10] was “Stable”.
Take `CNC1=NC(=O)C(C(C)c2cn(C(=O)OCC(C)(C)N3CCOCC3)c3ccccc23)S1` (racemic): the zone of inhibition at 1000 µg/mL in the series with Influenza A virus [1] was determined as 26 mm; in the series with Coxsackievirus B1 [3], 24 mm. Besides, the PDD50 in the series on Influenza A virus [2] worked out at 2 µg/mL; in the series with Coxsackievirus B1 [4] it was 5 µg/mL. This compound had an MCC at 72 h in [5] of 30 µg/mL. In series [6], this compound displayed an MCC at 42 h of 100 µg/mL.
Consider `CNC1=NC(=O)C(C(C)c2cn(C(=O)OC(C)CN(C)C)c3ccccc23)S1.Cl` (racemic), for which the solubility entry in series [9] is given as “soluble”. In addition, the Stability result in series [11] and in series [12] was “Unstable” each time.
`CNC1=NC(=O)C(C(C)c2cn(C(=O)OC(C)(C)CN(C)C)c3ccccc23)S1` (racemic): the zone of inhibition at 1000 µg/mL in the series on Influenza A virus [1] amounted to 25 mm; in the series on Coxsackievirus B1 [3], 21 mm. Moreover, the PDD50 in the series on Influenza A virus [2] turned out to be 0.3 µg/mL; with Coxsackievirus B1 [4], 5 µg/mL. The compound also came in with an MCC at 72 h in series [5] of 3 µg/mL. The compound also returned an MCC at 42 h in series [6] of 30 µg/mL.
Regarding `CNC1=NC(=O)C(C(C)c2cn(C(=O)OC(C)CN(C)C)c3ccccc23)S1` (racemic), the zone of inhibition at 1000 µg/mL with Influenza A virus [1] is 31 mm; in the series with Coxsackievirus B1 [3] it was 25 mm. Besides, the PDD50 with Influenza A virus [2] was found to be 0.5 µg/mL; in the series with Coxsackievirus B1 [4], 20 µg/mL. Moreover, the MCC at 72 h in [5] stood at 10 µg/mL. The same compound yielded an MCC at 42 h in [6] of 100 µg/mL.
In the case of `CNC1=NC(=O)C(C(C)c2cn(C(=O)CCC(=O)OC)c3ccccc23)S1` (racemic), the outcome in the series on Influenza A virus [7] and with Coxsackievirus B1 [8] was inactive. The Activity entry with MDCK and in the series on HeLa was “Non-toxic” throughout.
Take `CNC1=NC(=O)C(C(C)c2cn(C(=O)OC(C)(C)CN(C)C)c3ccccc23)S1.Cl` (racemic): in series [9], the solubility result is “soluble”. Also, the Stability entry in series [11] and in series [12] was “Unstable” throughout.
Take `CNC1=NC(=O)C(C(C)c2cn(C(=O)c3ccccc3C(=O)[O-])c3ccccc23)S1.[Na+]` (racemic): in series [9], the solubility result is listed as “soluble”. Besides, in series [10], the Stability result is on record as “Stable”.
In the case of `CCSC(=O)n1cc(C(C)C2SC(NC)=NC2=O)c2ccccc21` (racemic), the result with Influenza A virus [7] and in the series with Coxsackievirus B1 [8] was inactive. Besides, the Activity entry in the series on MDCK and in the series on HeLa was “Non-toxic” throughout.
Turning to `CNC1=NC(=O)C(C(C)c2cn(C(C)=O)c3ccccc23)S1` (racemic), the outcome in the series on Influenza A virus [7] and in the series with Coxsackievirus B1 [8] was inactive. In addition, the Activity result in the series with MDCK and with HeLa was “Non-toxic” in each case.
`CNC1=NC(=O)C(C(C)c2cn(C(=O)OCC(C)(C)[N+](C)(C)C)c3ccccc23)S1.[I-]` (racemic): the result in the series on Influenza A virus [7] and in the series with Coxsackievirus B1 [8] was inactive. Besides, the Activity entry in the series with MDCK and with HeLa was “Non-toxic” each time.

Values taken from ChEMBL document CHEMBL3244172, “Easily hydrolyzable, water-soluble derivatives of (+/-)-alpha-5-[1-(indol-3-yl)ethyl]-2-methylamino-delta2-thiazoline-4-one, a novel antiviral compound” (J Med Chem, 1979).
